Source: ChEMBL document CHEMBL4359879, “Synthesis and evaluation of 2-carboxy indole derivatives as potent and selective anti-leukemic agents” (Eur J Med Chem, 2019)
Activity calls are given as the source filed them. The calls are words filed in the database; no cut-off is given here.

What was measured:
[1] = tested on: HL-60; test: Effect on human HL60 cells assessed as fold change in FBXO25 gene expression at 1.085 uM incubated for 6 hrs by microarray-based method; assay type: functional
How it was run: (§1)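 HL60 cells were treated in triplicate with 1.085 µM or vehicle for 6 h. Total RNA was extracted with on-column DNase treatment and profiled on expression arrays.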

[2] = tested on: HeLa; test: Induction of cell cycle arrest in human HeLa cells assessed as formation of condensed chromosomes at 500 nM incubated for 18 hrs by DAPI staining based fluorescence microscopic method; assay type: functional
How it was run: (§2)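 HeLa cells (100,000/mL) cultured overnight on glass-bottom dishes, then exposed to 500 nM or 1 μM, or DMSO, for 18 h. Permeabilized (0.5% Triton X-100) and fixed (3.7% formaldehyde). Stained overnight at 4 °C with anti-β-tubulin, then Alexa Fluor 647 secondary for 1 h at room temperature, and DAPI 1 μg/mL for 10 min. Examined by fluorescence microscopy.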

[3] = tested on: HL-60; test: Effect on human HL60 cells assessed as fold change in IPO13 gene expression at 1.085 uM incubated for 6 hrs by microarray-based method; assay type: functional; how it was run: as §1
[4] = tested on: CCRF-CEM; test: Effect on human CEM cells assessed as increase in p53 protein expression at 300 nM incubated for 15 to 360 mins by Western blot analysis; assay type: functional, cell-based
How it was run: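 RS4;11, CEM and HL60 cells were exposed to 300 nM for 0, 15, 30, 60 and 360 min. Lysates were immunoblotted for β-tubulin and p53, with lamin B1 as loading control. Detection was by chemiluminescence.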

[5] = tested on: HL-60; test: Induction of cell cycle arrest in human HL60 cells assessed as accumulation of cells at S phase at EC50 incubated for 12 hrs by PI staining based flow cytometric analysis (reference value: 19.0%); assay type: functional
[6] = tested on: HL-60; test: Effect on human HL60 cells assessed as fold change in ANKRD36 gene expression at 1.085 uM incubated for 6 hrs by microarray-based method; assay type: functional; how it was run: as §1
[7] = target: T1, Tubulin (Homo sapiens) (UniProt P68371+Q9H4B7+P0DPH7+P68366+Q13509+Q71U36+P04350+Q3ZCM7+P07437+P68363+Q9BQE3+Q6PEY2+Q13885+Q9BVA1+Q9BUF5); test: Induction of microtubule network depolymerization in human HeLa cells assessed as formation of condensed chromosomes at 500 nM incubated for 18 hrs by DAPI staining based fluorescence microscopic method; assay type: cell-based; how it was run: as §2
[8] = tested on: HL-60; test: Induction of cell cycle arrest in human HL60 cells assessed as increase in accumulation of cells at sub G1 phase at EC50 by PI staining based flow cytometric analysis; assay type: functional; conditions: TDE = time-dependent effect
[9] = tested on: HL-60; test: Effect on human HL60 cells assessed as fold change in MIR4658 gene expression at 1.085 uM incubated for 6 hrs by microarray-based method; assay type: functional; how it was run: as §1
[10] = tested on: HL-60; test: Effect on human HL60 cells assessed as fold change in SPATA7 gene expression at 1.085 uM incubated for 6 hrs by microarray-based method; assay type: functional; how it was run: as §1
[11] = tested on: HL-60; test: Effect on human HL60 cells assessed as fold change in FOXJ2 gene expression at 1.085 uM incubated for 6 hrs by microarray-based method; assay type: functional; how it was run: as §1
[12] = tested on: HL-60; test: Effect on human HL60 cells assessed as fold change in MEIOC gene expression at 1.085 uM incubated for 6 hrs by microarray-based method; assay type: functional; how it was run: as §1
[13] = tested on: T-cell; test: Cytotoxicity against phytohemagglutinin and interleukin-2-stimulated T-lymphocytes (unknown origin) up to 100 uM after 48 hrs by MTT assay; assay type: cell-based
How it was run: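 Post-ficoll lymphocytes from healthy donors were grown in RPMI-1640 with 10% FBS and stimulated overnight with phytohemagglutinin (25 µL/mL) plus IL-2 (50 U/mL). They were then exposed to decreasing concentrations for 48 h. Viability was measured by MTT (0.5 mg/ml final, 4 h), with SDS/HCl solubilization and absorbance at 570/620 nm, as survival relative to controls.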

[14] = tested on: RS4-11; test: Antitumor activity against human RS4:11 cells xenografted in NOD/SCID mouse assessed as increase in survival at 10 mg/kg, ip administrated 5 times per week; assay type: functional, organism-based
How it was run: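 Ten million RS4;11 cells were injected into the tail vein of unconditioned NOD/SCID mice. Engraftment was tracked by flow cytometry of human versus mouse CD45 in ficoll-isolated blood. When human CD45+ cells reached ≥1.5% in half of the mice, animals were randomized (n=5 per group) to vehicle (1% PVP, 4% DMSO, 95% PBS) or 10 mg/kg ip, 5x per week until death. Groups were compared by Kaplan-Meier curves and log-rank test.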

[15] = tested on: HL-60; test: Effect on human HL60 cells assessed as fold change in flaw-mawbo gene expression at 1.085 uM incubated for 6 hrs by microarray-based method; assay type: functional
[16] = tested on: HL-60; test: Induction of cell cycle arrest in human HL60 cells assessed as accumulation of cells at sub G0/G1 phase at EC50 incubated for 18 hrs by PI staining based flow cytometric analysis (reference value: 1.67%); assay type: functional
[17] = tested on: HL-60; test: Effect on human HL60 cells assessed as fold change in NMNAT1 gene expression at 1.085 uM incubated for 6 hrs by microarray-based method; assay type: functional; how it was run: as §1
[18] = tested on: RS4-11; test: Effect on human RS4:11 cells assessed as increase in p53 protein expression at 300 nM incubated for 15 to 360 mins by Western blot analysis; assay type: functional, cell-based
How it was run: (§3)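 Leukemia cells (RS4;11, CEM, HL60) treated with 300 nM for 0, 15, 30, 60 and 360 min. Western blotting for β-tubulin and p53, with lamin B1 as loading control and chemiluminescent detection.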

[19] = tested on: HL-60; test: Induction of cell cycle arrest in human HL60 cells assessed as accumulation of cells at G0/G1 phase at EC50 incubated for 18 hrs by PI staining based flow cytometric analysis (reference value: 56.3%); assay type: functional
[20] = tested on: HL-60; test: Effect on human HL60 cells assessed as fold change in SGOL1 gene expression at 1.085 uM incubated for 6 hrs by microarray-based method; assay type: functional; how it was run: as §1
[21] = target: T1, Tubulin (Homo sapiens); test: Induction of microtubule network depolymerization in human HeLa cells assessed as fragmented centrosomal material at 500 nM incubated for 18 hrs by DAPI staining based fluorescence microscopic method; assay type: cell-based; how it was run: as §2
[22] = tested on: HL-60; test: Effect on human HL60 cells assessed as fold change in DSTYK gene expression at 1.085 uM incubated for 6 hrs by microarray-based method; assay type: functional; how it was run: as §1
[23] = tested on: RS4-11; test: Induction of DNA damage in human RS4:11 cells assessed as accumulation of cells at G1 phase at 300 nM incubated for 18 hrs in presence of H2AX antibody by immunofluorescent staining based flow cytometric analysis relative to control; assay type: functional
How it was run: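 RS4;11 cells treated with 300 nM or DMSO vehicle for 18 h, then pulsed with 10 μM BrdU for 1 h. Harvested cells immunostained for BrdU/PI (cell cycle), γH2AX (DNA damage) and PARP (apoptosis). Multicolor flow cytometry gated G1, sub-G2-like, G2/M and sub-G0/G1 populations.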

[24] = target: T1, Tubulin (Homo sapiens); test: Inhibition of tubulin polymerization in human CEM cells at 300 nM by Western blot analysis; assay type: cell-based; conditions: TDE = time-dependent effect; how it was run: as §3
[25] = tested on: HL-60; test: Induction of differentiation in human HL60 cells assessed as increase in CD11b positive cells incubated for 48 hrs by 7-AAD staining-based flow cytometric analysis; assay type: functional, cell-based
How it was run: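 Vitamin D3 at 100 nM and ATRA at 2 μM served as positive controls. Stained with APC anti-CD11b and PE anti-CD14 for 30 min at 4 °C, then 7-AAD.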

**Q.** How did the “fold change (FC)” value [1] turn out when `COC(=O)c1[nH]c2cc(OC)ccc2c1-c1ccc(C(F)(F)F)cc1` was run?
**A.** The value was 1.71.

**Q.** And the Activity [2]?
**A.** Its Activity is “Active”.

**Q.** And the “fold change (FC)” value [3]?
**A.** The value was 1.8.

**Q.** What about the Activity [4] of the same compound?
**A.** The Activity was “Active”.

**Q.** What about the Activity [5] of the same compound?
**A.** Its Activity is 19.1%.

**Q.** And the “fold change (FC)” value [6]?
**A.** The value was 1.54.

**Q.** What about the Activity [7] of the same compound?
**A.** Its Activity is “Active”.

**Q.** What about the Activity [8] of the same compound?
**A.** Its Activity is “Tde”.

**Q.** What about the “fold change (FC)” value [9] of the same compound?
**A.** The value was -1.72.

**Q.** What about the “fold change (FC)” value [10] of the same compound?
**A.** Its value is 1.56.

**Q.** What about the “fold change (FC)” value [11] of the same compound?
**A.** Its value is 1.62.

**Q.** And the “fold change (FC)” value [12]?
**A.** Its value is -1.63.

**Q.** And the Activity [13]?
**A.** Its Activity is “Non-Toxic”.

**Q.** And the Activity [14]?
**A.** The Activity was “Active”.

**Q.** What about the “fold change (FC)” value [15] of the same compound?
**A.** The value was -1.62.

**Q.** What about the Activity [16] of the same compound?
**A.** The Activity was 24.1%.

**Q.** What about the “fold change (FC)” value [17] of the same compound?
**A.** The value was 1.5.

**Q.** And the Activity [18]?
**A.** Its Activity is “Active”.

**Q.** What about the Activity [19] of the same compound?
**A.** The Activity was 10.6%.

**Q.** And the “fold change (FC)” value [20]?
**A.** Its value is 1.52.

**Q.** And the Activity [21]?
**A.** The Activity was “Active”.

**Q.** And the “fold change (FC)” value [22]?
**A.** The value was 1.61.

**Q.** And the Activity [23]?
**A.** Its Activity is 6.9%.

**Q.** What about the inhibition [24] of the same compound?
**A.** Its inhibition is “Tde”.

**Q.** What about the Activity [25] of the same compound?
**A.** The Activity was “Dose-dependent effect”.
